Results taken from the EternaBench riboswitch data.

Tested on: MS2 coat protein
Test: apparent Kd, MS2 coat protein; higher = weaker binding; RNA-MaP array; FMN 200 µM where present
In short: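 In 100 mM Tris-HCl pH 7.5, 80 mM KCl, 4 mM MgCl2, BSA, DTT, yeast tRNA and Tween-20, SNAP-549-labelled MS2 coat protein was titrated from 0.7 or 1.5 nM, doubling to 3 µM, over designs transcribed by stalled E. coli RNA polymerase on Illumina sequencing-chip clusters. This was done first without ligand, then with ligand held constant. After green signal was normalised to red-channel RNA signal and control-cluster median Fmax, the apparent Kd was taken as the median of filtered per-cluster binding-curve fits.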

[1] = designed as: OFF switch for flavin mononucleotide, no ligand
[2] = ligand present: flavin mononucleotide, designed as: OFF switch for flavin mononucleotide
[3] = designed as: ON switch for flavin mononucleotide, no ligand
[4] = ligand present: flavin mononucleotide, designed as: ON switch for flavin mononucleotide

| Sequence | apparent Kd [1] [nM] | apparent Kd [2] [nM] | apparent Kd [3] [nM] | apparent Kd [4] [nM] |
| --- | --- | --- | --- | --- |
| UUUAUAUGAGGAUAUCCGAGGAGCCACAUGAGGAUCACCCAUGUCGUCUUUUGUGAUAGUGGAGAAGGUGUGUCAG | 27.7 | 31.6 | – | – |
| UGACUGAUAUAGAAGGGUAUGUGGGAAUUACAUGAGGAUCACCCAUGUUUUAUAGGAUAUGUAUAUAGAAUUUAAUCAAGUUUA | 40.5 | 37.1 | – | – |
| UGUCCGGUCAUAGGAUAUGACAUGAGGAUCACCCAUGUCUGCUUGGCUUGACCGUUGAUCCAUUGUCAGAAGGGUGCCGUUACA | 43.2 | 63.1 | – | – |
| ACUGGAGCAGGAUAUAUAUGACGUGCUUCGGCACGAAGAUCACAUGAGGAUCACCCAUGUAGAAGGGCUCCAGU | 106 | 813 | – | – |
| UCGAGUCAUGAGAAGGGCUGAUGUUACAUGAGGAUCACCCAUGUCAUGGGCAGGAUAUCAUUGACACGGCUGUACCUCUCUUAA | – | – | 107 | 19.3 |
| UACUGGAUUGUAGACGCGUUGCGACGAGAAGGUACACAUGAGGAUCACCCAUGUCGAGUGGGAGGUAAGGAUAUUGGAUGGCGU | – | – | 293 | 211 |
| UGAACUAUGUAGAAGGCCCACAUUAAUAUGUAGGGAGGAUAUACAUGAGGAUCACCCAUGUAAAGAGCAAGAGGAUUUAACAGA | 10.3 | 21.7 | – | – |
| GUUGUGCGAGGAUAUAUGUGAGGUUUGCCUCAACAGGUAAUACAUGAGGAUCACCCAUGUAGAAGGCGCAUGAG | 102 | 589 | – | – |
| GUCCUUUCUGAGGAUAUUAUCUGGUUCGAUUGAUAAGAAGGCAGUACAUGAGGAUCACCCAUGUGGGUCGUUUG | 37.3 | 244 | – | – |
| UAGUGAUUGCAAGGAUAUGCUAGUUUUUAUUUGUGUUUGAUAUCUAACAUGAGGAUCACCCAUGUGCAGAAGGUGCUUGAUUUG | – | – | 87.8 | 107 |
| UUGCUACAUGAGGAUCACCCAUGUCAGGAUAUUGUGUAUACCGUGGAAGCUGUGUCGAUAAGAAGGGACUGUCU | 26.6 | 30.5 | – | – |
| GUAGCAUACCAAGGAUAUUCAUAUAAUAAGUAAACAUGAGGAUCACCCAUGUAGUGAGAGCCUUGGGAGAAGGUGGAAUGCUAC | – | – | 16.6 | 18.3 |
| UGGUACUAGGCAGGAUAUGGGAAGAUACAUGAGGAUCACCCAUGUUUAAGAAUGCCGAGAGGCAACUAGAAGGCCCUAGUACCU | – | – | 719 | 620 |
| GAUUAGUGAGGAUAUGGUAAAGAUAAGAUGAUGAAAGAACUCCAGAAGGCACAUGAGGAUCACCCAUGUAGUAU | 17.4 | 21.6 | – | – |
| GGGUACAUCGGAGGAUAUAAUGUAAAUACAUGAGGAUCACCCAUGUCGAUGGAGACAUCGGAGAUUGAGAAGGCCGAUGUACCG | – | – | 110 | 38.4 |
| GUCCCGUCUAGCUUCAGCACAUGAGGAUCACCCAUGUCCUAGAGAAGGGCCUAGAGUUAUCAAAGGCAGGAUAUCUGCACAUGG | 30.8 | 47.7 | – | – |
| GAGGCCAAAACAUGAGGAUCACCCAUGUGAGUGGUCCGAAUAUAGGAUAUCCACACGAGAAGUGUGGAGAAGGAUAAUGGCGUC | 321 | 547 | – | – |
| GUCGUGCGGCUUUGCUGUACGAGUACAUGAGGAUCACCCAUGUAGGAUAUGGUUCGUUUUGCGUGCUAGAAGGGCGUGCGUUGU | 25.7 | 21.3 | – | – |
| UGUUGUAUUACAGGAUAUCUAGUAAUUUUAUUUAGAGAAGGGUAUUCACAUGAGGAUCACCCAUGUAUAUACGAGGAAGUUGUG | – | – | 37 | 39.7 |
| GUAUCGUGAGGAUAUCAUGAUUGACUUAGUUUAUGUCAGCGUGAGAAGGCACAUGAGGAUCACCCAUGUGAUUA | 24.7 | 54.9 | – | – |
| CGCACUGAUAGAGGAUAUGUUUUACAUGAGGAUCACCCAUGUGUACAAGGAUCAAUAUAUUAGUAACAGAAGGCUAUUUGUGCG | 21.7 | 19.1 | – | – |
| GCGUGGUUCUAGAAGGUGCUAGCGAUAAGCUAGCAAGGAUAUAGACAUGAGGAUCACCCAUGUCUAUGUGAAAUAGACACACGC | 4.75 | 4.62 | – | – |
| GUAUAUAGUGUGAGGAUAUGCUGGUCCUUGGAUCAGCAGAAGGCACAUGAGGAUCACCCAUGUAGUUAAAUAUG | 26.8 | 100 | – | – |
| AUUAUAUUAGGAUAUUCGCUGUGGUACAUGAGGAUCACCCAUGUAUCUGCUUGUAUCAACGAAGAAGGAAUGUGUA | 15.5 | 16.8 | – | – |
| CGCAACUUUUCUCAUGUAAACAUGAGGAUCACCCAUGUAAUGAGAAGGAGGAGAAAGAGAGAAUCCUAGGAUAUCAGAGUUGCG | 6.29 | 6.53 | – | – |
| AAAACAUGAGGAUCACCCAUGUAAAGAUCAGUUAAUAGAGGUGAGGAUAUACGAACUUAAAGGUAGUAGAAGGCACUGGGUACA | – | – | 35.9 | 30 |
| CAAUUGGCACAGAAGGGUGACAUGAGGAUCACCCAUGUAGCGUGGCACUUAGGAGGAGCCACGCCACAGGAUAUGUGCGGGCAC | – | – | 76.4 | 111 |
| AUUGUUCGAGAGAAGGGAACAUGAGGAUCACCCAUGUUACCUCACCCGGUGACGGAACUCCAAGUUCAGGAUAUCUCGAGCGAU | 7.64 | 16 | – | – |

| Sequence | apparent Kd [1] [nM] | apparent Kd [2] [nM] | apparent Kd [3] [nM] | apparent Kd [4] [nM] |
| --- | --- | --- | --- | --- |
| GGAUAAUUGAUCCUUUUUUAUUACAUGAGGAUCACCCAUGUGCAGGAUAUCGAUUAUUAUAGUUUCGAGAAGGGCAAGAAUUGU | 73.4 | 276 | – | – |
| AAAUAGCGAGGAUAUACAUGAGGAUCACCCAUGUGGACUGAUGUAGCAUGUUUCAGUGGUAGAAGGUGCUCAAA | 112 | 100 | – | – |
| ACUGUCCGAGAGAAGGGAACAUGAGGAUCACCCAUGUUACCUCACCUGGUGACGGAACUCCAAGUUCAGGAUAUCUCGAGCGGU | 4.72 | 6.53 | – | – |
| AACUAGUGAGGAUAUACAUGAGGAUCACCCAUGUACGUCGUGGGUAGAAAACAAGUCAGUAGAAGGUGCUAGAC | 157 | 248 | – | – |
| AAAACAUGAGGAUCACCCAUGUAAAGAUCGGUUAAUAGAGGUGAGGAUAUACGAACUUUUGGGUAGUAGAAGGCACUGGGUACA | – | – | 58.1 | 44 |
| CCAGUGUAAGGAUAUGACAAUGGUAUCUUCGGAUACCAUUGUCAGAAGGUACAUGAGGAUCACCCAUGUAACAC | 16.6 | 26.5 | – | – |
| AAGGAACAUGAGGAUCACCCAUGUGAGGAUAUGUGAGAAGGAUUUGAGAAGGAGAGGGACAGAAGGCACUAGGA | 46.9 | 41.8 | – | – |
| GGACGUCACAUGAACAUGAGGAUCACCCAUGUAACUAGACAUGAGGAUAUGGAUCCUAAUUGGAUCCAGAAGGCAUGGACGUCC | – | – | 199 | 32.1 |
| CCGUCAAUCGAGAAGGGCCUAUGUGCUACAUCGGCAGGAUAUCGACAUGAGGAUCACCCAUGUUGGCGAUCCUUUUUGGCGGAC | 156 | 24.1 | – | – |
| AAAAAAAAAGUAGAGGAUAUCCGAGUGGUAACAUGAGGAUCACCCAUGUGAAGAAAGGAAGAUGAGGAGAAGGCUACAAAAAAAAA | – | – | 47.5 | 21.9 |
| UAAUAAUAGCAAGGAUAUAGUUAUUAUAAUAUACUAGAAGGUGCACAUGAGGAUCACCCAUGUUUUAUAAUUUGUAAUUUAAAU | 29 | 22.4 | – | – |
| UGUCCAUAGCAGAAGGACAUGAAUAAAUAUGAAAACAUGAGGAUCACCCAUGUAGGAUAUGCUAUGGACUAAGAGCGAAAGCUC | 7.68 | 49.3 | – | – |
| GUAGCAUUAUAAGGAUAUUCAUACCGGAAACGGACAUGAGGAUCACCCAUGUGGCGAAAGCCUUGGGAGAAGGUAUUAUGCUAC | – | – | 537 | 24.9 |
| GGAUUACAUGAGGAUCACCCAUGUGAGGAUAUCGAUGUCCCUUGGCGCGUGCGGGACUCGAGAAGGCACUUGGA | 47.8 | 248 | – | – |
| UUUAGUUUAGGAUAUGUAGACGUUAACAUGAGGAUCACCCAUGUAGAUCCUGAAUUGGCUACAGAAGGAAGCAUUU | 285 | 531 | – | – |
| UUCCUACAUGAGGAUCACCCAUGUCAGGAUAUCUCCUCACUGCGCUUGCGCAGUGAAUAGAGAAGGGACAGGCU | 14.9 | 19.3 | – | – |
| AAGAUACUUACAGGAUAUAGGGCAUAGGGUGCCCUAGAAGGGUGAACAUGAGGAUCACCCAUGUAUGUAUCAGAUUAGAAGGCA | – | – | 53.3 | 41.8 |
| GCCAGGCAUGUAGGAUAUCCAUUGCGUCGCGUUGGAGAAGGGCAGCACACAUGAGGAUCACCCAUGUGGUCUCCCAUGUAGUGU | 163 | 206 | – | – |
| AUUAUUUUCGAAGGAUAUGGAUACAUGAGGAUCACCCAUGUAUAAAAUGUGAUCAAUUAUAUGAUCCAGAAGGUCGUUGUUUAU | 80.8 | 257 | – | – |
| UUUUAGUGAGGAUAUGUGGCUUCGAUCGUGAGAUCGAGGCUACAGAAGGCACAUGAGGAUCACCCAUGUUCCUG | 15.7 | 55.7 | – | – |
| AAAGGAUCAGGAUAUGCGUGGAAAAAGUGUAUUCAAAAAAAACAUGAGGAUCACCCAUGUAGAAGGGAUCCAAA | 182 | 657 | – | – |
| UGGUAACAUGAGGAUCACCCAUGUCAGGAUAUCAGGAAGAGGAGAGGAGAGGAGAAGAUGAGAAGGGACUAUAU | 27.2 | 21.9 | – | – |
| ACCAUUUACUAAUUAUCUAUACAUGAGGAUCACCCAUGUUAAGAGGAUAUCAUCGUUCGCCGCGAUGAGAAGGCUUAGCAUUCG | 48.8 | 154 | – | – |
| CUCUUGGCAGGAUAUGCUUUUUUAGACAUGAGGAUCACCCAUGUGAUGAAUAUUGGGUUCGCAGAAGGGCCUGAAU | 54.1 | 48.3 | – | – |
| CCAGCGUAUGUGAGGAUAUGCUGGUCCUUGGAUCAGCAGAAGGCACAUGAGGAUCACCCAUGUGAUAACGUUGG | 59.5 | 261 | – | – |
| GUGUUUGAUGAGGAUAUCGUUGUGGGUAUAUAGCGAGAAGGCAUUACAUGAGGAUCACCCAUGUAGUGUGGGUU | 26.2 | 49.4 | – | – |
| CUAUAUAAUACCUCAUGUACAUGAGGAUCACCCAUGUUAACAAAGGAUAUAUUUAUAUUAAUAAAGUAGAAGGUUGUACUAUUU | 19.5 | 17.1 | – | – |
